Values after ≈ are worked out from the molar mass of the structure shown.
Tests used:
[1] = system: Streptococcus pneumoniae; assay: Antibacterial activity against Streptococcus pneumoniae ATCC 49619 by CLSI M07-A8 method; type: functional
[2] = system: Escherichia coli; assay: Antibacterial activity against Escherichia coli ATCC 25922 by CLSI M07-A8 method; type: functional
[3] = system: Staphylococcus aureus; assay: Antibacterial activity against tetracycline-resistant Staphylococcus aureus isolate 158 harboring tet(K) gene by CLSI M07-A8 method; type: functional
Method in brief: (§1)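 MICs were determined by CLSI broth microdilution in freshly prepared cation-adjusted Mueller Hinton broth, kept at 4 °C before use. Defibrinated horse blood was added as appropriate. Runs met QC ranges for comparator antibiotics with ATCC quality control strains.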

[4] = system: Staphylococcus aureus; assay: Antibacterial activity against wild type Staphylococcus aureus Smith ATCC 13709 by CLSI M07-A8 method; type: functional
[5] = system: Escherichia coli; assay: Antibacterial activity against tetracycline-resistant Escherichia coli isolate 155 harboring tet(A) gene by CLSI M07-A8 method; type: functional
Method in brief: as §1, with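 “appropriate. The highest concentration tested was 32 μg/mL.” for “appropriate.”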

[6] = system: Staphylococcus aureus; assay: Antibacterial activity against tetracycline-resistant Staphylococcus aureus isolate 161 harboring tet(M) gene by CLSI M07-A8 method; type: functional; method in brief: as §1
[7] = system: Escherichia coli; assay: Inhibition of protein synthesis in Escherichia coli S30 extract by coupled transcription/translation assay; type: functional
Method in brief: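 Coupled transcription/translation used an E. coli S30 extract with a firefly luciferase reporter. Compounds were diluted in water and tested as a three-point titration in duplicate. Reactions ran 1 h at 37 °C and were stopped on ice for 5 min, then luciferase substrate was added and luminescence read. Percent inhibition was calculated against uninhibited controls averaged per plate, and IC50 derived.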

[8] = system: Streptococcus pneumoniae; assay: Antibacterial activity against tetracycline-resistant Streptococcus pneumoniae isolate 160 harboring tet(M) gene by CLSI M07-A8 method; type: functional; method in brief: as §1
[9] = system: Klebsiella pneumoniae; assay: Antibacterial activity against Klebsiella pneumoniae ATCC 13883 by CLSI M07-A8 method; type: functional
[10] = system: Escherichia coli; assay: Antibacterial activity against Escherichia coli by CLSI M07-A8 method; type: functional
[11] = system: Streptococcus pneumoniae; assay: Antibacterial activity against Streptococcus pneumoniae by CLSI M07-A8 method; type: functional
[12] = system: Escherichia coli; assay: Antibacterial activity against Escherichia coli ATCC 25922 infected in iv dosed mouse septicemia model assessed as mouse protection after 48 hrs; type: functional; conditions: ATCC 25922, iv, read-out: PD50
Method in brief: (§2)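 Mice were challenged intraperitoneally with bacteria mixed with 5% mucin. For S. aureus ATCC 13709 (Smith) the inoculum was 2.1 × 10^6 cfu/mouse, and for E. coli ATCC 25922 it was 2.0 × 10^7 cfu/mouse. PD50 in mg/kg was calculated from survival at 48 h.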

[13] = system: Haemophilus influenzae; assay: Antibacterial activity against Haemophilus influenzae by CLSI M07-A8 method; type: functional
[14] = system: Staphylococcus aureus; assay: Antibacterial activity against Staphylococcus aureus by CLSI M07-A8 method; type: functional
[15] = system: Staphylococcus aureus; assay: Antibacterial activity against Staphylococcus aureus ATCC 13709 infected in iv dosed mouse septicemia model assessed as mouse protection after 48 hrs; type: functional; conditions: ATCC 13709, iv, read-out: PD50; method in brief: as §2
[16] = Clearance in Sprague-Dawley rat at 1 mg/kg, iv and 10 mg/kg, po; type: ADME, organism-based; conditions: in vivo
[17] = AUC in Sprague-Dawley rat at 1 mg/kg, iv and 10 mg/kg, po; type: ADME, organism-based; conditions: plasma
[18] = Half life in Sprague-Dawley rat at 1 mg/kg, iv and 10 mg/kg, po; type: ADME, organism-based; conditions: in vivo
[19] = in vivo; conditions: Sprague-Dawley, rat, iv, 1 mg/kg
[20] = system: Rattus norvegicus; assay: Oral bioavailability in Sprague-Dawley rat at 1 mg/kg, iv and 10 mg/kg, po; type: ADME, organism-based; conditions: in vivo
[21] = system: Staphylococcus aureus; assay: Antibacterial activity against Staphylococcus aureus ATCC 13709 infected in mouse septicemia model assessed as mouse survival at 0.05 to 10 mg/kg, iv after 48 hrs; conditions: dose mg/kg 0.05-10

Structure (SMILES)	MIC [1]	MIC [2]	MIC [3]	MIC [4]	MIC [5]	MIC [6]	IC50 [7]	MIC [8]	MIC [9]	MIC90 [10]	ED50 [12]	MIC50 [14]	MIC90 [14]	ED50 [15]	also measured
CN(C)[C@@H]1C(O)=C(C(N)=O)C(=O)[C@@]2(O)C(O)=C3C(=O)c4c(O)c(NC(=O)CNC(C)(C)C)nc(F)c4C[C@H]3C[C@@H]12.Cl.Cl	2 µg/mL	8 µg/mL	16 µg/mL	4 µg/mL	> 32 µg/mL	16 µg/mL	0.36 µg/mL	8 µg/mL	16 µg/mL						
CN(C)CC(C)(C)CNc1nc(Cl)c2c(c1O)C(=O)C1=C(O)[C@]3(O)C(=O)C(C(N)=O)=C(O)[C@@H](N(C)C)[C@@H]3C[C@@H]1C2.Cl	0.016 µg/mL	0.5 µg/mL	0.125 µg/mL	0.5 µg/mL	8 µg/mL	2 µg/mL	0.7 µg/mL	0.125 µg/mL	2 µg/mL	4 µg/mL	17 mg/kg	0.125 µg/mL	2 µg/mL	0.36 mg/kg	MIC50 [10]: 1 µg/mL; MIC [11]: ≤ 0.016 µg/mL; MIC50 [11]: ≤ 0.016 µg/mL; MIC90 [11]: 0.063 µg/mL; MIC50 [13]: 1 µg/mL; MIC90 [13]: 1 µg/mL; clearance [16]: 3.37 mL/min/kg; AUC [17]: 4870 ng·h/mL; half-life [18]: 4.3 h; Vd [19]: 1.26 L/kg; F [20]: 0.8%
CCCNc1nc(F)c2c(c1O)C(=O)C1=C(O)[C@]3(O)C(=O)C(C(N)=O)=C(O)[C@@H](N(C)C)[C@@H]3C[C@@H]1C2.Cl.Cl	4 µg/mL	2 µg/mL	0.25 µg/mL	0.25 µg/mL	16 µg/mL	2 µg/mL	2.8 µg/mL	4 µg/mL	8 µg/mL						
CN(C)c1nc(NC(=O)CNC(C)(C)C)c(O)c2c1C[C@H]1C[C@H]3[C@H](N(C)C)C(O)=C(C(N)=O)C(=O)[C@@]3(O)C(O)=C1C2=O.Cl	4 µg/mL	32 µg/mL	8 µg/mL	16 µg/mL	> 32 µg/mL	32 µg/mL	0.71 µg/mL	4 µg/mL	> 32 µg/mL						
CN(C)[C@@H]1C(O)=C(C(N)=O)C(=O)[C@@]2(O)C(O)=C3C(=O)c4c(O)c(N)nc(Cl)c4C[C@H]3C[C@@H]12	0.016 µg/mL (≈ 0.0344 µM)	0.25 µg/mL (≈ 0.538 µM)	8 µg/mL (≈ 17.2 µM)	0.016 µg/mL (≈ 0.0344 µM)	> 32 µg/mL	4 µg/mL (≈ 8.6 µM)	1.1 µg/mL (≈ 2.37 µM)	4 µg/mL (≈ 8.6 µM)	0.5 µg/mL (≈ 1.08 µM)						
CN(C)[C@@H]1C(O)=C(C(N)=O)C(=O)[C@@]2(O)C(O)=C3C(=O)c4c(O)cccc4[C@@](C)(O)[C@H]3C[C@@H]12 [TETRACYCLINE]	0.25 µg/mL (≈ 0.563 µM)				> 32 µg/mL					> 64 µg/mL	17 mg/kg	0.125 µg/mL (≈ 0.281 µM)	> 64 µg/mL	0.35 mg/kg	MIC [11]: 0.125 µg/mL (≈ 0.281 µM); MIC [13]: 0.25 µg/mL (≈ 0.563 µM)
CN(C)c1ncc(O)c2c1C[C@H]1C[C@H]3[C@H](N(C)C)C(O)=C(C(N)=O)C(=O)[C@@]3(O)C(O)=C1C2=O.Cl.Cl	0.063 µg/mL	0.125 µg/mL	2 µg/mL	0.031 µg/mL	> 32 µg/mL	16 µg/mL	0.76 µg/mL	8 µg/mL	0.25 µg/mL	> 32 µg/mL	4.3 mg/kg	≤ 0.016 µg/mL	16 µg/mL	< 0.3 mg/kg	MIC50 [10]: 0.25 µg/mL; MIC50 [11]: 2 µg/mL; MIC90 [11]: 4 µg/mL; MIC50 [13]: 0.5 µg/mL; MIC90 [13]: 2 µg/mL; MIC [14]: ≤ 0.016 µg/mL; Survival [21]: 100%; clearance [16]: 15.3 mL/min/kg; AUC [17]: 1090 ng·h/mL; half-life [18]: 3.1 h; Vd [19]: 4.18 L/kg; F [20]: 12.7%
CN(C)CCCNc1nc(Cl)c2c(c1O)C(=O)C1=C(O)[C@]3(O)C(=O)C(C(N)=O)=C(O)[C@@H](N(C)C)[C@@H]3C[C@@H]1C2.Cl	1 µg/mL	8 µg/mL	2 µg/mL	2 µg/mL	> 32 µg/mL	8 µg/mL	0.58 µg/mL	4 µg/mL	16 µg/mL						
CN(C)[C@@H]1C(O)=C(C(N)=O)C(=O)[C@@]2(O)C(O)=C3C(=O)c4c(O)c(N)nc(F)c4C[C@H]3C[C@@H]12.Cl.Cl	0.063 µg/mL	0.25 µg/mL	8 µg/mL	0.063 µg/mL	> 32 µg/mL	2 µg/mL	0.93 µg/mL	2 µg/mL	1 µg/mL						
CN(C)c1cc(NC(=O)CNC(C)(C)C)c(O)c2c1C[C@H]1C[C@H]3[C@H](N(C)C)C(O)=C(C(N)=O)C(=O)[C@@]3(O)C(O)=C1C2=O [TIGECYCLINE]	0.016 µg/mL (≈ 0.0273 µM)	0.125 µg/mL (≈ 0.213 µM)	0.063 µg/mL (≈ 0.108 µM)	0.063 µg/mL (≈ 0.108 µM)	0.5 µg/mL (≈ 0.854 µM)	0.125 µg/mL (≈ 0.213 µM)	0.47 µg/mL (≈ 0.803 µM)	0.016 µg/mL (≈ 0.0273 µM)	0.125 µg/mL (≈ 0.213 µM)	0.5 µg/mL (≈ 0.854 µM)	2.1 mg/kg	0.063 µg/mL (≈ 0.108 µM)	1 µg/mL (≈ 1.71 µM)	0.35 mg/kg	MIC50 [10]: 0.25 µg/mL (≈ 0.427 µM); MIC [11]: ≤ 0.016 µg/mL; MIC50 [11]: ≤ 0.016 µg/mL; MIC90 [11]: ≤ 0.016 µg/mL; MIC50 [13]: 0.5 µg/mL (≈ 0.854 µM); MIC90 [13]: 0.5 µg/mL (≈ 0.854 µM); clearance [16]: 15.5 mL/min/kg; AUC [17]: 1050 ng·h/mL; half-life [18]: 4.6 h; Vd [19]: 6.12 L/kg; F [20]: 1.1%
CN(C)[C@@H]1C(O)=C(C(N)=O)C(=O)[C@@]2(O)C(O)=C3C(=O)c4c(O)c(NC(=O)CNC(C)(C)C)nc(Cl)c4C[C@H]3C[C@@H]12.Cl.Cl.Cl	1 µg/mL	4 µg/mL	32 µg/mL	2 µg/mL	> 32 µg/mL	32 µg/mL	0.78 µg/mL	16 µg/mL	8 µg/mL						

— ChEMBL document CHEMBL1687901 (J Med Chem, 2011)
